# According to ChEMBL document CHEMBL1135489, “Structurally simple trichostatin A-like straight chain hydroxamates as potent histone deacetylase inhibitors” (J Med Chem, 2002):
# pIC50: −log10 of the molar value.
# Assays:
# Histone deacetylase 1 = Histone deacetylase 1 (Homo sapiens, UniProt Q13547); assay: Inhibition against partially purified human histone deacetylase 1 (HDAC-1)
# MDA-MB-231 = assay: Inhibitory concentration required to reduce MDAmb 231 tumor cell growth by 50% in MTT assay; format: functional, cell-based; conditions: Homo sapiens
# Outline: (§1)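 Compound dilution series added to plated cells, 72 h at 37 °C, 5% CO2. MTT then added at 0.5 mg/mL final for 4 h. Solubilization buffer (50% DMF, 20% SDS, pH 4.7) added, incubated overnight, read at 570 with 630 reference. OD converted to cell number from each line's standard growth curve.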
# SW48 = assay: Inhibitory concentration required to reduce SW48 tumor cell growth by 50% in MTT assay; format: functional, cell-based; conditions: Homo sapiens; outline: as §1
# T-24 = assay: Inhibitory concentration required to reduce T24 tumor cell growth by 50% in MTT assay; format: functional, cell-based; conditions: Homo sapiens; outline: as §1
# A549 = assay: Inhibitory concentration required to reduce A549 tumor cell growth by 50% in MTT assay; format: functional, cell-based; conditions: Homo sapiens; outline: as §1
# MCF7 = assay: Inhibitory concentration required to reduce MCF-7 tumor cell growth by 50% in MTT assay; format: functional, cell-based; conditions: Homo sapiens; outline: as §1
# HCT-116 = assay: Inhibitory concentration required to reduce HCT 116 tumor cell growth by 50% in MTT assay; format: functional, cell-based; conditions: Homo sapiens; outline: as §1
# DU-145 = assay: Inhibitory concentration required to reduce DU145 tumor cell growth by 50% in MTT assay; format: functional, cell-based; conditions: Homo sapiens; outline: as §1
# NCI-H446 = assay: Inhibitory concentration required to reduce H446 tumor cell growth by 50% in MTT assay; format: functional, cell-based; conditions: Homo sapiens; outline: as §1
# HMEC = assay: Inhibitory concentration required to reduce normal human epithelial cell line (HMEC), growth by 50% in MTT assay; format: functional, cell-based; outline: as §1
# Histone deacetylase 1, sequence (Q13547 whole entry): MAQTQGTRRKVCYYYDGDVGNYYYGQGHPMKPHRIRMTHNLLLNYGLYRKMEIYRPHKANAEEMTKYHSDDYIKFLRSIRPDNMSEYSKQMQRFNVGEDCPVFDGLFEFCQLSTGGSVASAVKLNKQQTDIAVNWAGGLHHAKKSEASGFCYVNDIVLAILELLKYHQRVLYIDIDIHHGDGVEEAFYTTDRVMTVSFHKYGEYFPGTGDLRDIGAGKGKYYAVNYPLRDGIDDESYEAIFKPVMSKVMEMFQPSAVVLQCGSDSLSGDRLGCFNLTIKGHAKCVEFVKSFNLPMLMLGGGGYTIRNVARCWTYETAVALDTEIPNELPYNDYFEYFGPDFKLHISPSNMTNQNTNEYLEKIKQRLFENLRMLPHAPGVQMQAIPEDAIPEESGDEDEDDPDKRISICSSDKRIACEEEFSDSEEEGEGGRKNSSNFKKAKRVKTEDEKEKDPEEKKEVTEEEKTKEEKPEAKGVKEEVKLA
SMILES,pIC50 (Histone deacetylase 1),pIC50 (MDA-MB-231),pIC50 (SW48),pIC50 (T-24),pIC50 (A549),pIC50 (MCF7),pIC50 (HCT-116),pIC50 (DU-145),pIC50 (NCI-H446),pIC50 (HMEC)
O=C(CCCCCCC(=O)c1cccnc1)NO,6.82,,,,,,,,,
O=C(CCCCCCCc1ccc2ccccc2c1)NO,7.60,,,,,,,,,
O=C(CCCCCCC(=O)c1ccc(C(F)(F)F)cc1)NO,7.35,,,,,,,,,
CC(/C=C/C(=O)NO)=C\[C@@H](C)C(=O)c1ccc(N(C)C)cc1 [TRICHOSTATIN],,7.05,7.00,6.82,6.80,7.00,> 7.30,6.70,7.10,5.80
O=C(CCCCCCC(=O)c1ccc(N2CCN(c3ccccc3)CC2)cc1)NO,8.35,6.10,5.60,5.15,5.30,5.70,5.40,5.26,6.00,< 4.70
O=C(CCCCC/C=C/c1ccc2ccccc2c1)NO,8.22,,,,,,,,,
